{"source": "paper PMC3529916", "about": "(Bioorganic & medicinal chemistry, 2012)", "key": {"[1]": {"test_system": "anxiety", "assay": "Light/dark cycle test", "format": "in vivo, mouse"}, "[2]": {"test_system": "locomotor activity", "assay": "Locomotor activity test", "format": "in vivo, mouse"}, "[3]": {"conditions": "cited from earlier work"}, "[4]": {"conditions": "via hepatic enzymes; ref unpublished results; cited from earlier work"}, "[5]": {"test_system": "anxiety", "conditions": "cited from earlier work; for Anti-conflict effect / Effect on non-suppressed responding / response rates: dose range 0.1 to 10 mg/kg"}, "[6]": {"conditions": "ref Mithridion, unpublished results; cited from earlier work"}, "[7]": {"conditions": "ref Bristol-Myers Squibb, unpublished results of Phase I trials; cited from earlier work"}, "[8]": {"assay": "Metabolic stability using pooled human liver microsomes", "format": "in vitro ADME", "conditions": "1 and 10 μM, up to 60 min"}, "[9]": {"test_system": "neuropathic and inflammatory pain", "conditions": "cited from earlier work"}, "[10]": {"target": "α3β3γ2 GABAA receptors (Rattus norvegicus, UniProt P18508+P20236)", "sequence (P20236 29-493)": "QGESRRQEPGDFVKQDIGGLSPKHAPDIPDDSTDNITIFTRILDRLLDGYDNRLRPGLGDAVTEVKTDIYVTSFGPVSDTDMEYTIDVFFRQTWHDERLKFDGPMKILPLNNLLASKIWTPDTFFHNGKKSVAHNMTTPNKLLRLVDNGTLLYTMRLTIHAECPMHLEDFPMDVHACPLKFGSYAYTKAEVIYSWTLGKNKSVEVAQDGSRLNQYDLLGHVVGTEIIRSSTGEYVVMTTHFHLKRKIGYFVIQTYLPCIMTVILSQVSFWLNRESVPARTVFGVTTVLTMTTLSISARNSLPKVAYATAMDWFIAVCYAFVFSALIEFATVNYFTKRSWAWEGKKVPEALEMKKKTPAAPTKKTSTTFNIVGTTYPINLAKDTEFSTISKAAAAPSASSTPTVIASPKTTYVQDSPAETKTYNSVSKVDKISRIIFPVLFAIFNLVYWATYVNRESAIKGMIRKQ", "sequence (P63079 26-473 partner)": "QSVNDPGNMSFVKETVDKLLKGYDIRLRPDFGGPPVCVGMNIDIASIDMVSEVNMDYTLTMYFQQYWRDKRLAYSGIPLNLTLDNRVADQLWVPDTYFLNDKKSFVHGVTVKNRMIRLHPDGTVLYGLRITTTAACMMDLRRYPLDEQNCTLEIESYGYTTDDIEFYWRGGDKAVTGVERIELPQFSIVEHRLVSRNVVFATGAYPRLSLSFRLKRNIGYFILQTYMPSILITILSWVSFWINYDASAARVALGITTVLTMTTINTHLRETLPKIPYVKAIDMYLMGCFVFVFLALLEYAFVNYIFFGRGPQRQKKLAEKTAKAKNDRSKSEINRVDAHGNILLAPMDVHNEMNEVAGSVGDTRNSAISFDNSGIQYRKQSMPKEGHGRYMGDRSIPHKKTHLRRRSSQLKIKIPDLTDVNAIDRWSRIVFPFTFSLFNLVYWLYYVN", "sequence (P18508 39-466)": "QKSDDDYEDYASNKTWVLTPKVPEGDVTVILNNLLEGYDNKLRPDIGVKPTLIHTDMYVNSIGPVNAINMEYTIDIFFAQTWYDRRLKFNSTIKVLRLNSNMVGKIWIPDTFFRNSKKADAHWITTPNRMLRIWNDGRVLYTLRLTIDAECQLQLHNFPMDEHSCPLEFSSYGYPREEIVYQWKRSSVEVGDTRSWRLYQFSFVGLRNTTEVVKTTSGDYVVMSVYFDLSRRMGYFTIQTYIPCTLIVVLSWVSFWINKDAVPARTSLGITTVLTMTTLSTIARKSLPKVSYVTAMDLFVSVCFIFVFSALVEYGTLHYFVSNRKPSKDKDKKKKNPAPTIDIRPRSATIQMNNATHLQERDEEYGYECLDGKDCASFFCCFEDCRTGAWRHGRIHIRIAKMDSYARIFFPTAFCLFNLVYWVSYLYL", "assay": "Two-electrode voltage clamp, stimulation of GABA EC3 currents in Xenopus oocytes", "format": "cell-based", "conditions": "dose-response curves", "summary_of_the_method": "(§1)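 Xenopus oocytes were injected with rat β3 and γ2 cDNAs plus α1, α2, α3 or α5. Follicle layers were removed 36 h later. Two-electrode voltage clamp was done at −60 mV and room temperature in XR buffer (pH 7.4, 5 mM HEPES). Test compound (0.1% DMSO final) was preapplied for 30 s, then coapplied with EC3 GABA until peak, with washes of up to 15 min. Curves were fitted to a four-parameter logistic.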"}, "[11]": {"target": "α1β3γ2 GABAA receptors (Rattus norvegicus, UniProt P18508+P62813)", "sequence (P62813 28-455)": "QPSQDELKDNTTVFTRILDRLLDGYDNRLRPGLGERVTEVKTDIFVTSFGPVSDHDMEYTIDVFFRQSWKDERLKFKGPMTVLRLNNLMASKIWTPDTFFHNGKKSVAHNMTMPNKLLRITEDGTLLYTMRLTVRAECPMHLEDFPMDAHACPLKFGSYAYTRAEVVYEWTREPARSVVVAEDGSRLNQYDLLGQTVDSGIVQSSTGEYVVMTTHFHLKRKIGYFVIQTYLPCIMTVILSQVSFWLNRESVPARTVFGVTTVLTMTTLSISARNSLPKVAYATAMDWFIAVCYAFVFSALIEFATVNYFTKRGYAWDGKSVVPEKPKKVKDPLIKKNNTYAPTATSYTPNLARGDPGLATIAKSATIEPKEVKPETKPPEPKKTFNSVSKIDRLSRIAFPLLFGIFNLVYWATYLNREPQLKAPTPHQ", "sequence (P63079 26-473 partner)": "as the sequence (P63079 26-473 partner) above", "sequence (P18508 39-466)": "as the sequence (P18508 39-466) above", "assay": "Two-electrode voltage clamp, stimulation of GABA EC3 currents in Xenopus oocytes", "format": "cell-based", "summary_of_the_method": "as §1"}, "[12]": {"target": "α2β3γ2 GABAA receptors (Rattus norvegicus, UniProt P18508+P23576)", "sequence (P23576 29-451)": "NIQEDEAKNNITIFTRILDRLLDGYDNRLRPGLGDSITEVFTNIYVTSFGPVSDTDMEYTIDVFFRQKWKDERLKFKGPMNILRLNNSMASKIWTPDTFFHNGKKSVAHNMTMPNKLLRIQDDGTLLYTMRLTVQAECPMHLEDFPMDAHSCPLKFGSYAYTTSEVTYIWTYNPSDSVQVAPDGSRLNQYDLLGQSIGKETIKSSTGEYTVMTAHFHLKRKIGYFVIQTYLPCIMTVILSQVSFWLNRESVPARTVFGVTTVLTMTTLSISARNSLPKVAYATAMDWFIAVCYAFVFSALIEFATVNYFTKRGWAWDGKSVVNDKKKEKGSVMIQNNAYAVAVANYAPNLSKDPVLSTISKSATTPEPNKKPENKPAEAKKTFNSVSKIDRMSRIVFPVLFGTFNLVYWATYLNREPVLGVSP", "sequence (P63079 26-473 partner)": "as the sequence (P63079 26-473 partner) above", "sequence (P18508 39-466)": "as the sequence (P18508 39-466) above", "assay": "Two-electrode voltage clamp, stimulation of GABA EC3 currents in Xenopus oocytes", "format": "cell-based", "conditions": "100 nM", "summary_of_the_method": "as §1"}, "[13]": {"target": "α5β3γ2 GABAA receptors (Rattus norvegicus, UniProt P18508+P19969)", "sequence (P19969 32-464 limits assumed)": "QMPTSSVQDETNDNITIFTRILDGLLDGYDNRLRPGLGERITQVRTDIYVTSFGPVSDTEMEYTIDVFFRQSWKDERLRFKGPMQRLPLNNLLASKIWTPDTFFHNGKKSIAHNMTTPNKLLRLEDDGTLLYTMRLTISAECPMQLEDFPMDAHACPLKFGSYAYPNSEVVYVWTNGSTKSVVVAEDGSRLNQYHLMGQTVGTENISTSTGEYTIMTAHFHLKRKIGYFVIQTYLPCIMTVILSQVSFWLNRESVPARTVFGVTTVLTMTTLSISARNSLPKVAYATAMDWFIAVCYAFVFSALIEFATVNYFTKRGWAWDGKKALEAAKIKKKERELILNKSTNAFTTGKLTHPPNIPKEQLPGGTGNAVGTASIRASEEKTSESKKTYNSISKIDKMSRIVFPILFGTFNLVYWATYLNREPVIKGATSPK", "sequence (P63079 26-473 partner)": "as the sequence (P63079 26-473 partner) above", "sequence (P18508 39-466)": "as the sequence (P18508 39-466) above", "assay": "Two-electrode voltage clamp, stimulation of GABA EC3 currents in Xenopus oocytes", "format": "cell-based", "summary_of_the_method": "as §1"}, "[14]": {"conditions": "positive control, 3 mg/kg, i.p."}}, "note": "“Also recorded” adds a separate entry of the source."}
{"smiles": "CN1C(=O)CN=C(c2ccccc2)c2cc(Cl)ccc21", "note": "[Diazepam, reference compound]", "values": [{"measurement": "Anxiolytic activity (time spent in the lighted area vs vehicle)", "setting": "[1]; [14]", "result": "significantly anxiolytic"}, {"measurement": "Locomotor activity vs vehicle", "setting": "[2]; [14]", "result": "significantly reduced locomotor activity"}]}
{"smiles": "C#Cc1ccc2c(c1)C(c1ccccc1)=NCc1c(C(=O)OCC)ncn1-2", "note": "[compound 1]", "values": [{"measurement": "Preclinical safety and efficacy, in words", "setting": "[3]", "result": "safe and effective"}, {"measurement": "Metabolic transformation in human liver, in words", "setting": "[4]", "result": "largely transformed into the inactive metabolite XHe-II-053-acid (4)"}, {"measurement": "Side effects, in words", "setting": "[5]", "result": "lacked sedative, ataxic, muscle relaxant and amnestic side effects"}, {"measurement": "Anti-conflict effect", "setting": "[5]", "result": "anti-conflict effect"}, {"measurement": "Effect on non-suppressed responding / response rates", "setting": "[5]", "result": "without producing diazepam-like alterations"}, {"measurement": "Stability in human tissues, in words", "setting": "[6]", "result": "stable in human blood, plasma, brain and kidney"}, {"measurement": "Safety in humans", "setting": "[7]", "result": "safe in humans"}]}
{"smiles": "C#Cc1ccc2c(c1)C(c1ccccc1F)=NCc1c(C(=O)NC)ncn1-2", "note": "[compound 8, 8-Ethynyl-N-methyl-6-(2-fluorophenyl)-4H-benzo-[f]-imidazo-[1,5-a]-[1,4]-diazepine-3-carboxamide]", "values": [{"measurement": "Metabolic stability on human liver microsomes, in words", "setting": "[8]", "result": "significantly more stable than the corresponding ethyl ester analog 3"}]}
{"smiles": "C#Cc1ccc2c(c1)C(c1ccccn1)=NCc1c(C(=O)OCC)ncn1-2", "note": "[compound 2]", "values": [{"measurement": "Metabolic stability on human liver microsomes, in words", "setting": "[8]", "result": "minimal metabolism"}, {"measurement": "Tolerance development (analgesic activity, chronic versus acute treatment)", "setting": "[9]; 9-day chronic treatment period", "result": "no loss of analgesic activity"}, {"measurement": "Sedation and motor impairment", "setting": "[9]; at doses producing maximal antihyperalgesia", "result": "devoid of sedation and motor impairment"}, {"measurement": "Side effects, in words", "setting": "[5]", "result": "lacked sedative, ataxic, muscle relaxant and amnestic side effects"}, {"measurement": "Anti-conflict effect", "setting": "[5]", "result": "anti-conflict effect"}, {"measurement": "Effect on non-suppressed responding / response rates", "setting": "[5]", "result": "without producing diazepam-like alterations"}]}
{"smiles": "C#Cc1ccc2c(c1)C(c1ccccn1)=NCc1c(-c3nc(C(C)C)no3)ncn1-2", "note": "[compound 12, 5-(8-Ethynyl-6-(pyridin-2-yl)-4H-benzo-[f]-imidazo-[1,5-a]-[1,4]-diazepine-3-yl)-3-isopropyl-1,2,4-oxadiazole]", "values": [{"measurement": "Relative potency, in words", "setting": "[10]", "result": "far less potent than 6 and 11"}, {"measurement": "Metabolic stability on human liver microsomes, in words", "setting": "[8]", "result": "significantly more stable than 1 and 2 respectively"}]}
{"smiles": "C#Cc1ccc2c(c1)C(c1ccccn1)=NCc1c(C(=O)O)ncn1-2", "note": "[compound 5]", "values": [{"measurement": "Metabolic stability on human liver microsomes, in words", "setting": "[8]", "result": "did not exhibit any metabolism"}]}
{"smiles": "C#Cc1ccc2c(c1)C(c1ccccc1)=NCc1c(C(=O)NC)ncn1-2", "note": "[compound 6, 8-Ethynyl-N-methyl-6-phenyl-4H-benzo-[f]-imidazo-[1,5-a]-[1,4]-diazepine-3-carboxamide]", "values": [{"measurement": "Efficacy, in words", "setting": "[11]; 100 nM", "result": "very weak agonistic effects"}, {"measurement": "Efficacy, in words", "setting": "[11]; higher concentration", "result": "antagonist"}, {"measurement": "Metabolic stability on human liver microsomes, in words", "setting": "[8]", "result": "decreased rate of metabolism; also recorded: much more stable on human liver microsomes than 1"}, {"measurement": "Efficacy, in words", "setting": "[12]", "result": "very weak agonistic effects"}, {"measurement": "Efficacy, in words", "setting": "[13]; 100 nM", "result": "very weak agonistic effects"}, {"measurement": "Efficacy, in words", "setting": "[13]; higher concentration", "result": "antagonist"}]}
{"smiles": "C#Cc1ccc2c(c1)C(c1ccccc1)=NCc1c(C(=O)O)ncn1-2", "note": "[compound 4]", "values": [{"measurement": "Metabolic stability on human liver microsomes, in words", "setting": "[8]", "result": "did not exhibit any metabolism"}]}
{"smiles": "C#Cc1ccc2c(c1)C(c1ccccc1F)=NCc1c(C(=O)OCC)ncn1-2", "note": "[compound 3]", "values": [{"measurement": "Metabolic stability on human liver microsomes, in words", "setting": "[8]", "result": "underwent biotransformation almost quantitatively; also recorded: not very stable"}, {"measurement": "Anti-conflict effect", "setting": "[5]", "result": "robust anti-conflict effect"}, {"measurement": "Effect on non-suppressed responding / response rates", "setting": "[5]", "result": "some reduction in response rates at the highest dose tested"}]}
{"smiles": "C#Cc1ccc2c(c1)C(c1ccccn1)=NCc1c(C(=O)NC)ncn1-2", "note": "[compound 7, 8-Ethynyl-N-methyl-6-(pyridine-2-yl)-4H-benzo-[f]-imidazo-[1,5-a]-[1,4]-diazepine-3-carboxamide]", "values": [{"measurement": "Relative potency, in words", "setting": "[10]", "result": "relatively less potent than 8"}, {"measurement": "Metabolic stability on human liver microsomes, in words", "setting": "[8]", "result": "much more stable on human liver microsomes than 1"}]}
{"smiles": "C#Cc1ccc2c(c1)C(c1ccccc1)=NCc1c(-c3nc(C(C)C)no3)ncn1-2", "note": "[compound 11]", "values": [{"measurement": "Metabolic stability on human liver microsomes, in words", "setting": "[8]", "result": "significantly more stable than 1 and 2 respectively; also recorded: much more stable on human liver microsomes than 1"}, {"measurement": "Anxiolytic activity (time spent in the lighted area vs vehicle)", "setting": "[1]; 10 and 100 mg/kg", "result": "significant anxiolytic activity"}, {"measurement": "Locomotor activity vs vehicle", "setting": "[2]; 10 and 100 mg/kg", "result": "significantly increased locomotor activity"}, {"measurement": "Sedation / ataxia, in words", "setting": "[2]; 10 and 100 mg/kg", "result": "devoid of sedative properties; also recorded: no effects from either ataxia or sedation; also recorded: no sedative properties"}]}
